Assay results reported in ChEMBL document CHEMBL1128718, “2-Substituted penems with amino acid-related side chains: synthesis and antibacterial activity of a new series of beta-lactam antibiotics” (1995).
≈ marks a conversion by molar mass, not a printed value.

Legend:
Format in all cases: functional
Enterococcus faecalis [1] = experiment: In Vitro Anti Bacterial Activity (MIC90) against 90% of tested clinical Isolates of Enterococcus faecalis(47)
In short: (§1)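 Over 500 clinical isolates tested in total; the line gives the isolate count. MIC90 for aerobes by dilution in Mueller Hinton 2 medium, inoculum 10⁴ cells/mL, incubated 24 h at 37 °C.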

Aeromonas = experiment: In Vitro Anti Bacterial Activity (MIC90) against 90% of tested clinical Isolates of Aeromonas species(21); in short: as §1
Pseudomonas aeruginosa [2] = experiment: In Vitro antibacterial activity against (Pa G242) hyperpermeable Pseudomonas aeruginosa strain
In short: (§2)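 Panel of standard ATCC strains plus modified strains: methicillin-resistant, hyperpermeable, β-lactamase-producing (TEM1, TEM2, SHV) and β-lactamase-lacking. MIC determined in Mueller Hinton 2 medium, inoculum 10⁴ cells/mL, incubated 24 h at 37 °C.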

Escherichia coli [3] = experiment: In Vitro antibacterial activity against (Ec L) Escherichia coli […] strain; in short: as §2
Staphylococcus aureus [4] = experiment: In Vitro Anti Bacterial Activity (MIC90) against 90% of tested clinical Isolates of Staphylococcus aureus MS (6); in short: as §1
Klebsiella aerogenes = experiment: In Vitro Anti Bacterial Activity (MIC90) against 90% of tested clinical Isolates of Enterobacter aerogenes(19); in short: as §1
Enterococcus faecium = experiment: In Vitro Anti Bacterial Activity (MIC90) against 90% of tested clinical Isolates of Enterococcus faecium(47); in short: as §1
Streptococcus pneumoniae = experiment: In Vitro Anti Bacterial Activity (MIC90) against 90% of tested clinical Isolates of Streptococcus pneumoniae (23)
Bacteroides fragilis = experiment: In Vitro Anti Bacterial Activity (MIC90) against 90% of tested clinical Isolates of Bacteroides fragilis(15)
In short: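 Anaerobic clinical isolates. MIC90 by dilution in Wilkins-Chalgren agar, inoculum 10⁵ cells/mL, incubated 24–48 h at 37 °C.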

Pseudomonas aeruginosa [5] = experiment: In Vitro antibacterial activity against (Pa) Pseudomonas aeruginosa ATCC 27853; in short: as §2
[6] = tested on: Acinetobacter calcoaceticus subsp. anitratus; experiment: In Vitro Anti Bacterial Activity (MIC90) against 90% of tested clinical Isolates of Acinetobacter anitratus(20); in short: as §1
Staphylococcus aureus [7] = experiment: In vitro antibacterial activity against Sa(II) Staphylococcus aureus ATCC 25923; in short: as §2
Moraxella catarrhalis = experiment: In Vitro Anti Bacterial Activity (MIC90) against 90% of tested clinical Isolates of Branhamella catarrhalis(27)
Streptococcus pyogenes = experiment: In Vitro Anti Bacterial Activity (MIC90) against 90% of tested clinical Isolates of Streptococcus pyogenes(31)
Staphylococcus aureus [8] = experiment: In vitro antibacterial activity against Sa(I) Staphylococcus aureus ATCC 29213
In short: (§3)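 MIC was determined in Mueller Hinton 2 medium with an inoculum of 10⁴ cells/mL and incubation for 24 h at 37 °C. Strains: Sa(I) is S. aureus ATCC 29213; Sa MR(I) is a heterogeneous methicillin-resistant S. aureus; Sa MR(II) is a homogeneous methicillin-resistant S. aureus.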

Morganella morganii = experiment: In Vitro Anti Bacterial Activity (MIC90) against 90% of tested clinical Isolates of Morganella morganii(10); in short: as §1
[9] = tested on: Stenotrophomonas maltophilia; experiment: In Vitro Anti Bacterial Activity (MIC90) against 90% of tested clinical Isolates of Xanthomonas maltophilia(9); in short: as §1
Listeria monocytogenes = experiment: In Vitro Anti Bacterial Activity (MIC90) against 90% of tested clinical Isolates of Listeria monocytogenes (20); in short: as §1
Citrobacter freundii = experiment: In Vitro Anti Bacterial Activity (MIC90) against 90% of tested clinical Isolates of Citrobacter freundii(20); in short: as §1
Yersinia sp. = experiment: In Vitro Anti Bacterial Activity (MIC90) against 90% of tested clinical Isolates of Yersinia species(20); settings: Yersinia sp. (in: enterobacteria)
Haemophilus influenzae = experiment: In Vitro Anti Bacterial Activity (MIC90) against 90% of tested clinical Isolates of Haemophilus Influenzae(21)
In short: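 Clinical isolates. MIC90 in Haemophilus Test Medium Base plus Haemophilus Test Medium Supplement, inoculum 10⁴ cells/mL, incubated 24–48 h at 37 °C.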

Providencia rettgeri = experiment: In Vitro Anti Bacterial Activity (MIC90) against 90% of tested clinical Isolates of Providencia rettgeri(10); in short: as §1
Escherichia coli [10] = experiment: In Vitro Anti Bacterial Activity (MIC90) against 90% of tested clinical Isolates of Escherichia coli; in short: as §1
Escherichia coli [11] = experiment: In Vitro antibacterial activity against (Ec TEM1) Escherichia coli […] strain; in short: as §2
Staphylococcus aureus [12] = experiment: In vitro antibacterial activity against Sa MR(II) homogeneous methicillin resistant Staphylococcus aureus; in short: as §3
Pseudomonas aeruginosa [13] = experiment: In Vitro antibacterial activity against (Pa) hyperpermeable Pseudomonas aeruginosa […] strain; in short: as §2
Escherichia coli [14] = experiment: In Vitro antibacterial activity against (Ec TEM2) Escherichia coli […] strain; in short: as §2
Klebsiella pneumoniae = experiment: In Vitro Anti Bacterial Activity (MIC90) against 90% of tested clinical Isolates of Klebsiella pneumoniae(20); in short: as §1
Staphylococcus aureus [15] = experiment: In Vitro Anti Bacterial Activity (MIC90) against 90% of tested clinical Isolates of Staphylococcus aureus MV (20)
Streptococcus agalactiae = experiment: In Vitro Anti Bacterial Activity (MIC90) against 90% of tested clinical Isolates of Streptococcus agalactiaeB(21)
Providencia stuartii = experiment: In Vitro Anti Bacterial Activity (MIC90) against 90% of tested clinical Isolates of Providencia stuartii(10); in short: as §1
Proteus mirabilis = experiment: In Vitro Anti Bacterial Activity (MIC90) against 90% of tested clinical Isolates of Proteus mirabilis(16); in short: as §1
Pseudomonas aeruginosa [16] = experiment: In Vitro Anti Bacterial Activity (MIC90) against 90% of tested clinical Isolates of Pseudomonas aeruginosa(11); in short: as §1
Escherichia coli [17] = experiment: In Vitro antibacterial activity against (Ec DC2) hyperpermeable Escherichia coli strain; in short: as §2
[18] = tested on: Staphylococcus epidermidis; experiment: In Vitro Anti Bacterial Activity (MIC90) against 90% of tested clinical Isolates of Staphylococcus epidermidis (13); in short: as §1
Escherichia coli [19] = experiment: In Vitro antibacterial activity against (Ec SHV) Escherichia coli […] strain; in short: as §2
Clostridium perfringens = experiment: In Vitro Anti Bacterial Activity (MIC90) against 90% of tested clinical Isolates of Clostridium perfringens(27)
In short: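 MIC90 over clinical isolates of this anaerobic species, taken from the MIC distribution. Anaerobes were tested on Wilkins-Chalgren agar with an inoculum of 10⁵ cells/mL and incubated 24–48 h at 37 °C.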

Proteus vulgaris = experiment: In Vitro Anti Bacterial Activity (MIC90) against 90% of tested clinical Isolates of Proteus vulgaris(10); in short: as §1
Staphylococcus aureus [20] = experiment: In vitro antibacterial activity against Sa MR(I) heterogeneous methicillin resistant Staphylococcus aureus; in short: as §3
Escherichia coli [21] = experiment: In Vitro antibacterial activity against (Ec) Escherichia coli ATCC 25922; in short: as §2
Enterococcus faecalis [22] = experiment: In Vitro antibacterial activity against (Ef) Enterococcus faecalis ATCC 29212; in short: as §2

With `C[C@@H](O)[C@H]1C(=O)N2C(C(=O)O)=C(CN3CCC[C@H]3C(N)=O)S[C@H]12` the MIC90 (Enterococcus faecalis [1]) was 8 µg/mL (≈ 23.4 µM), the MIC90 (Aeromonas) was 0.5 µg/mL (≈ 1.46 µM) and the MIC (Pseudomonas aeruginosa [2]) was 2 µg/mL (≈ 5.86 µM). It also gave an MIC (Escherichia coli [3]) of 2 µg/mL (≈ 5.86 µM), an MIC90 (Staphylococcus aureus [4]) of 0.06 µg/mL (≈ 0.176 µM) and an MIC90 (Klebsiella aerogenes) of 16 µg/mL (≈ 46.9 µM). It also gave an MIC90 (Enterococcus faecium) of over 64 µg/mL, an MIC90 (Streptococcus pneumoniae) of 0.06 µg/mL (≈ 0.176 µM) and an MIC90 (Bacteroides fragilis) of 16 µg/mL (≈ 46.9 µM). The MIC (Pseudomonas aeruginosa [5]) was 64 µg/mL (≈ 187 µM), the MIC90 [6] was 16 µg/mL (≈ 46.9 µM) and the MIC (Staphylococcus aureus [7]) was 0.015 µg/mL (≈ 0.0439 µM). It also gave an MIC90 (Moraxella catarrhalis) of 0.25 µg/mL (≈ 0.732 µM), an MIC90 (Streptococcus pyogenes) of 0.06 µg/mL (≈ 0.176 µM) and an MIC (Staphylococcus aureus [8]) of 0.12 µg/mL (≈ 0.352 µM). The MIC90 (Morganella morganii) was 4 µg/mL (≈ 11.7 µM), the MIC90 [9] was over 64 µg/mL and the MIC90 (Listeria monocytogenes) was 0.5 µg/mL (≈ 1.46 µM). The MIC90 (Citrobacter freundii) was 0.5 µg/mL (≈ 1.46 µM), the MIC90 (Yersinia sp.) was 0.25 µg/mL (≈ 0.732 µM) and the MIC90 (Haemophilus influenzae) was 4 µg/mL (≈ 11.7 µM). For the same compound, the MIC90 (Providencia rettgeri) was 4 µg/mL (≈ 11.7 µM), the MIC90 (Escherichia coli [10]) was 0.12 µg/mL (≈ 0.352 µM) and the MIC (Escherichia coli [11]) was 2 µg/mL (≈ 5.86 µM). For the same compound, the MIC (Staphylococcus aureus [12]) was 2 µg/mL (≈ 5.86 µM), the MIC (Pseudomonas aeruginosa [13]) was 1 µg/mL (≈ 2.93 µM) and the MIC (Escherichia coli [14]) was 2 µg/mL (≈ 5.86 µM). For the same compound, the MIC90 (Klebsiella pneumoniae) was 0.5 µg/mL (≈ 1.46 µM), the MIC90 (Staphylococcus aureus [15]) was 8 µg/mL (≈ 23.4 µM) and the MIC90 (Streptococcus agalactiae) was 0.03 µg/mL (≈ 0.0879 µM). It also gave an MIC90 (Providencia stuartii) of 4 µg/mL (≈ 11.7 µM), an MIC90 (Proteus mirabilis) of 4 µg/mL (≈ 11.7 µM) and an MIC90 (Pseudomonas aeruginosa [16]) of over 64 µg/mL. The MIC (Escherichia coli [17]) was 2 µg/mL (≈ 5.86 µM), the MIC90 [18] was 0.12 µg/mL (≈ 0.352 µM) and the MIC (Escherichia coli [19]) was 2 µg/mL (≈ 5.86 µM). For the same compound, the MIC90 (Clostridium perfringens) was 1 µg/mL (≈ 2.93 µM), the MIC90 (Proteus vulgaris) was 4 µg/mL (≈ 11.7 µM) and the MIC (Staphylococcus aureus [20]) was 0.5 µg/mL (≈ 1.46 µM).

For `C[C@@H](O)[C@H]1C(=O)N2C(C(=O)O)=C(CN3C[C@H](O)C[C@H]3C(N)=O)S[C@H]12`, the MIC90 (Enterococcus faecalis [1]) was 8 µg/mL (≈ 22.4 µM), the MIC90 (Aeromonas) was 2 µg/mL (≈ 5.6 µM) and the MIC (Escherichia coli [21]) was 0.03 µg/mL (≈ 0.0839 µM). For the same compound, the MIC (Pseudomonas aeruginosa [2]) was 0.06 µg/mL (≈ 0.168 µM), the MIC (Escherichia coli [3]) was 0.03 µg/mL (≈ 0.0839 µM) and the MIC90 (Staphylococcus aureus [4]) was 0.12 µg/mL (≈ 0.336 µM). The MIC90 (Klebsiella aerogenes) was 16 µg/mL (≈ 44.8 µM), the MIC90 (Enterococcus faecium) was over 64 µg/mL and the MIC90 (Streptococcus pneumoniae) was 0.03 µg/mL (≈ 0.0839 µM). It also gave an MIC90 (Bacteroides fragilis) of 32 µg/mL (≈ 89.5 µM), an MIC (Pseudomonas aeruginosa [5]) of over 64 µg/mL and an MIC90 [6] of 16 µg/mL (≈ 44.8 µM). The MIC (Staphylococcus aureus [7]) was 0.12 µg/mL (≈ 0.336 µM), the MIC90 (Moraxella catarrhalis) was 1 µg/mL (≈ 2.8 µM) and the MIC90 (Streptococcus pyogenes) was 0.03 µg/mL (≈ 0.0839 µM). For the same compound, the MIC (Staphylococcus aureus [8]) was 0.12 µg/mL (≈ 0.336 µM), the MIC90 (Morganella morganii) was 8 µg/mL (≈ 22.4 µM) and the MIC90 [9] was over 64 µg/mL. It also gave an MIC90 (Listeria monocytogenes) of 0.12 µg/mL (≈ 0.336 µM), an MIC90 (Citrobacter freundii) of 1 µg/mL (≈ 2.8 µM) and an MIC90 (Yersinia sp.) of 0.15 µg/mL (≈ 0.42 µM). The MIC (Enterococcus faecalis [22]) was 2 µg/mL (≈ 5.6 µM), the MIC90 (Haemophilus influenzae) was 4 µg/mL (≈ 11.2 µM) and the MIC90 (Providencia rettgeri) was 4 µg/mL (≈ 11.2 µM). It also gave an MIC90 (Escherichia coli [10]) of 0.015 µg/mL (≈ 0.042 µM), an MIC (Escherichia coli [11]) of 0.12 µg/mL (≈ 0.336 µM) and an MIC (Staphylococcus aureus [12]) of 8 µg/mL (≈ 22.4 µM). For the same compound, the MIC (Pseudomonas aeruginosa [13]) was 0.2 µg/mL (≈ 0.56 µM), the MIC (Escherichia coli [14]) was 0.25 µg/mL (≈ 0.7 µM) and the MIC90 (Klebsiella pneumoniae) was 0.5 µg/mL (≈ 1.4 µM). For the same compound, the MIC90 (Staphylococcus aureus [15]) was over 32 µg/mL, the MIC90 (Streptococcus agalactiae) was 0.06 µg/mL (≈ 0.168 µM) and the MIC90 (Providencia stuartii) was 4 µg/mL (≈ 11.2 µM). For the same compound, the MIC90 (Proteus mirabilis) was 4 µg/mL (≈ 11.2 µM), the MIC90 (Pseudomonas aeruginosa [16]) was over 64 µg/mL and the MIC (Escherichia coli [17]) was 0.12 µg/mL (≈ 0.336 µM). The MIC90 [18] was 1 µg/mL (≈ 2.8 µM), the MIC (Escherichia coli [19]) was 0.25 µg/mL (≈ 0.7 µM) and the MIC90 (Clostridium perfringens) was 0.25 µg/mL (≈ 0.7 µM). It also gave an MIC90 (Proteus vulgaris) of 4 µg/mL (≈ 11.2 µM) and an MIC (Staphylococcus aureus [20]) of 0.25 µg/mL (≈ 0.7 µM).
